According to ChEMBL document CHEMBL1146069, “Photodynamic efficiency of diethylene glycol-linked glycoconjugated porphyrins in human retinoblastoma cells” (J Med Chem, 2006):

Experiments:
[1] = test system: Y79; experiment: Cellular uptake in human Y79 cells relative to unglycosylated TPP(p-DegOH)3; type: ADME, cell-based
[2] = test system: B16; experiment: Cellular uptake in mouse B16 cells relative to unglycosylated TPP(p-DegOH)3; type: ADME, cell-based
[3] = test system: Y79; experiment: Toxicity against human Y79 cells at 2 uM after 4 hrs in dark; type: cell-based; conditions: y79, 4 h
Method in brief: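 Y79 cells were plated at 2 × 10^5 cells/mL in COON's medium with 2% FCS. They were exposed to 2 µM dye (DMSO stock diluted in medium) for 4 h in the dark, then centrifuged, washed and resuspended in fresh complete medium with no irradiation. Survival fraction was measured by MTT at 570/640 nm.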

[4] = test system: HT-29; experiment: Cellular uptake in human HT29 cells relative to unglycosylated TPP(p-DegOH)3; type: ADME, cell-based
[5] = test system: Y79; experiment: Survival of human Y79 cells at 2 uM irradiated with 514 nM light at the fluence of 1 J/cm2 after 4 hrs; type: functional; conditions: Y79, light or radiation study, read-out: LD50 (the source's name)
Method in brief: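 Y79 retinoblastoma cells (ATCC, suspension in COON's medium with 20% FCS) plated at 2 × 10^5 cells/mL in COON's with 2% FCS. Dye added from a 5 mg/mL DMSO stock, incubated 4 h in the dark, then cells centrifuged, washed and resuspended in fresh complete medium. Ar+ laser irradiation at 514 nm, 1 J/cm2. MTT viability read 24 h later at 570/640 nm.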

[6] = Partition coefficient of the compound, log P; type: physicochemical; conditions: octanol/water
[7] = test system: HT-29; experiment: Survival of human HT29 cells at 2 uM irradiated with 514 nM light at the fluence of 5 J/cm2 after 4 hrs; type: functional; conditions: HT-29, light or radiation study, read-out: LD50 (the source's name)
Method in brief: (§1)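 Adherent cells (human HT29 colorectal adenocarcinoma; murine B16 melanoma) seeded at 10^5 cells/mL. Dye added from a DMSO stock and incubated 4 h in DMEM with 2% FCS in the dark. Irradiation at 514 nm, 5 J/cm2, in the same dye-containing medium. Survival measured by MTT colorimetric assay.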

[8] = test system: B16; experiment: Survival of mouse B16 cells at 2 uM irradiated with 514 nM light at the fluence of 5 J/cm2 after 4 hrs; type: functional; conditions: B16, light or radiation study, read-out: LD50 (the source's name); method in brief: as §1

OCCOCCOc1ccc(-c2c3nc(c(-c4ccccc4)c4ccc([nH]4)c(-c4ccc(OCCOCCO)cc4)c4ccc([nH]4)c(-c4ccc(OCCOCCO)cc4)c4nc2C=C4)C=C3)cc1
Ratio [1]: 1
Ratio [2]: 1
Activity [3]: Not Active
Ratio [4]: 1
CC50 [5]: > 2000 nM
logP [6]: > 2

OC[C@H]1O[C@@H](SCCOCCOc2ccc(-c3c4nc(c(-c5ccccc5)c5ccc([nH]5)c(-c5ccc(OCCOCCS[C@@H]6O[C@H](CO)[C@H](O)[C@@H](O)[C@H]6O)cc5)c5ccc([nH]5)c(-c5ccc(OCCOCCS[C@@H]6O[C@H](CO)[C@H](O)[C@@H](O)[C@H]6O)cc5)c5nc3C=C5)C=C4)cc2)[C@H](O)[C@H](O)[C@H]1O
Ratio [1]: 3.5
Ratio [2]: 2.7
CC50 [7]: 820 nM
Activity [3]: Not Active
Ratio [4]: 3
CC50 [5]: 600 nM
CC50 [8]: 2000 nM
logP [6]: -0.07

OC[C@H]1O[C@@H](OCCOCCOc2ccc(-c3c4nc(c(-c5ccccc5)c5ccc([nH]5)c(-c5ccc(OCCOCCO[C@@H]6O[C@H](CO)[C@H](O)[C@@H](O)[C@H]6O)cc5)c5ccc([nH]5)c(-c5ccc(OCCOCCO[C@@H]6O[C@H](CO)[C@H](O)[C@@H](O)[C@H]6O)cc5)c5nc3C=C5)C=C4)cc2)[C@H](O)[C@H](O)[C@H]1O
Ratio [1]: 3.7
Ratio [2]: 4
CC50 [7]: 250 nM
Activity [3]: Not Active
Ratio [4]: 4.4
CC50 [5]: 600 nM
CC50 [8]: 680 nM
logP [6]: 0.23

OC[C@H]1O[C@H](OCCOc2ccc(-c3c4nc(c(-c5ccccc5)c5ccc([nH]5)c(-c5ccc(OCCO[C@H]6O[C@H](CO)[C@@H](O)[C@@H](O)[C@@H]6O)cc5)c5ccc([nH]5)c(-c5ccc(OCCO[C@H]6O[C@H](CO)[C@@H](O)[C@H](O)[C@@H]6O)cc5)c5nc3C=C5)C=C4)cc2)[C@@H](O)[C@@H](O)[C@@H]1O
Ratio [1]: 1.6
Ratio [2]: 1.8
CC50 [7]: 440 nM
Activity [3]: Not Active
Ratio [4]: 1.7
CC50 [5]: 600 nM
CC50 [8]: 850 nM
logP [6]: 0.78

OC[C@H]1O[C@H](OCCOCCOc2ccc(-c3c4nc(c(-c5ccccc5)c5ccc([nH]5)c(-c5ccc(OCCOCCO[C@H]6O[C@H](CO)[C@@H](O)[C@H](O)[C@@H]6O)cc5)c5ccc([nH]5)c(-c5ccc(OCCOCCO[C@H]6O[C@H](CO)[C@@H](O)[C@H](O)[C@@H]6O)cc5)c5nc3C=C5)C=C4)cc2)[C@@H](O)[C@@H](O)[C@@H]1O
Ratio [1]: 4.9
Ratio [2]: 6.5
CC50 [7]: 350 nM
Activity [3]: Not Active
Ratio [4]: 5
CC50 [5]: 350 nM
CC50 [8]: 430 nM
logP [6]: 0.02

OC[C@H]1O[C@H](OCCOCCOc2ccc(-c3c4nc(c(-c5ccccc5)c5ccc([nH]5)c(-c5ccc(OCCOCCO[C@H]6O[C@H](CO)[C@H](O)[C@@H](O)[C@H]6O)cc5)c5ccc([nH]5)c(-c5ccc(OCCOCCO[C@H]6O[C@H](CO)[C@H](O)[C@@H](O)[C@H]6O)cc5)c5nc3C=C5)C=C4)cc2)[C@H](O)[C@H](O)[C@H]1O
Ratio [1]: 2
CC50 [7]: 820 nM
Activity [3]: Not Active
Ratio [4]: 1.8
CC50 [5]: 50 nM
CC50 [8]: 100 nM
logP [6]: 0.5

OC[C@H]1O[C@H](SCCOCCOc2ccc(-c3c4nc(c(-c5ccccc5)c5ccc([nH]5)c(-c5ccc(OCCOCCS[C@H]6O[C@H](CO)[C@@H](O)[C@H](O)[C@@H]6O)cc5)c5ccc([nH]5)c(-c5ccc(OCCOCCS[C@H]6O[C@H](CO)[C@@H](O)[C@H](O)[C@@H]6O)cc5)c5nc3C=C5)C=C4)cc2)[C@@H](O)[C@@H](O)[C@@H]1O
Ratio [1]: 1.4
Ratio [2]: 1.3
CC50 [7]: > 2000 nM
Activity [3]: Not Active
Ratio [4]: 1.2
CC50 [5]: 650 nM
CC50 [8]: 2000 nM
logP [6]: 0.46
